MrgX1 allo act: allosterically activates human MrgX1 receptor signaling. 0.63% of 310,000 active. Q96LB2. MrgX1-HEK293, Fluo-4 calcium flux, FDSS; stronger effect = higher value. B-score at 10 µM;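 active = plate-corrected calcium response at least 3 library SD above typical, normal starting fluorescence, not activating the receptor alone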;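 also: compound read alongside a low EC10 to EC30 dose of BAM8-22 agonist; peak minus trough fluorescence over baseline measured at the second addition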
Target sequence (Q96LB2 whole entry, looked up): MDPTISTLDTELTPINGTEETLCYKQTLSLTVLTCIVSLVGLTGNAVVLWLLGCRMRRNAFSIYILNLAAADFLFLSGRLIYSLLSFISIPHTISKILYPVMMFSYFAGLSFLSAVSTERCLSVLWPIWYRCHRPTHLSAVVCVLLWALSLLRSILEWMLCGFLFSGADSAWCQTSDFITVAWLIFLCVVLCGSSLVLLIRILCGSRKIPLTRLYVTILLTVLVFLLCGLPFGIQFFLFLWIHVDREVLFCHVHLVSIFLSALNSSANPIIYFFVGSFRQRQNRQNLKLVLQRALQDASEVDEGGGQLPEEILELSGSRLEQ
MrgX1 ag: activates human MrgX1 receptor signaling; B-score at 10 µM; 0.44% of 310,000 active; MrgX1-HEK293 cells, Fluo-4 calcium fluorescence, agonist mode; stronger effect = higher value; Q96LB2;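 active = calcium response B-score plate-corrected fluorescence ratio at least 3 library SD, with starting fluorescence B-score inside 5 SD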
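Test system: Stable human MrgX1 HEK293 cell line | Schedule: Overnight plating before 1 h dye loading | Read-out basis: Baseline-normalised fluorescence change ratio, B-scored | Detection: Kinetic calcium dye fluorescence, Fluo-4 NW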
RGS4 inh: human RGS4 inhibition | HEK293 M3R/RGS4 inducible, Fluo-4 calcium flux; stronger effect = higher value; triggered by carbachol at its EC20 | 0.45% of 310,000 active | P49798 | B-score at 10 µM | AID 463165;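 active = B-score, a plate-corrected calcium signal, over three deviations above library mean, with baseline fluorescence within five deviations of library mean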;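 also: RGS4 expression induced by doxycycline in cells with stable M3 receptor; B-score is computed from the integrated fluorescence ratio over baseline after carbachol; higher B-score means a larger calcium signal and so more RGS4 inhibition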
Target sequence (P49798 whole entry, looked up): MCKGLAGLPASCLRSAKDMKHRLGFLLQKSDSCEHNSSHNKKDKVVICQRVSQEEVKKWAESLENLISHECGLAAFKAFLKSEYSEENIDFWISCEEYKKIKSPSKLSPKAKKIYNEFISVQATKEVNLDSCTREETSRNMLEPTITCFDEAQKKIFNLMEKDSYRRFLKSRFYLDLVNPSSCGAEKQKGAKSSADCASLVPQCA
MrgX1 antag: antagonists of human MrgX1 receptor. MRGX1-HEK293 calcium flux, Fluo-4, BAM8-22 antagonism; stronger effect = lower value. B-score at 10 µM. 1.3% of 310,000 active;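 active = calcium-response B-score plate-corrected more than 3 library SD below zero, starting fluorescence within 5 deviations, no agonist response on first addition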;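 also: peak minus trough fluorescence over baseline after final BAM8-22 challenge near maximal dose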
RGS4 pot: potentiators or activators of RGS4; B-score at 10 µM; 0.92% of 310,000 active; HEK293 M3R/inducible RGS4, carbachol calcium flux Fluo4; stronger effect = lower value;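 active = B-score of the integrated calcium signal more than 4 SD below the library mean, with starting fluorescence not abnormally high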;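 also: negative B-score means reduced calcium response which marks RGS4 activation or potentiation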
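System: HEK293 FlpIn-TREx cells, stable M3R, doxycycline-inducible RGS4. Timing: overnight RGS4 induction, 30 min dye load 37 °C, 20 min compound RT. Also added: carbachol, ECmax concentration. Measured by: Fluo4 fluorescence kinetic imaging of calcium. Evaluation: integrated calcium ratio converted to B score.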
MrgX1 antag conf: human MrgX1 receptor antagonism, re-confirmation screen. shares compounds with MrgX1 antag. MrgX1-HEK293, BAM8-22 calcium flux, Fluo-4; stronger effect = lower value. remaining BAM8-22 calcium response % of control (stronger effect = lower value), % at 10 µM. 19% of 2,300 active. AID 602420;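 active = remaining agonist calcium response no higher than 100% minus 3 SD of agonist-only control wells, with starting fluorescence near control levels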;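 also: agonist BAM8-22 given at a near maximal EC90 to ECmax level; peak minus minimum fluorescence divided by baseline after agonist addition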
HEK293 Ca flux: counter-screen for MrgX1 antagonists: effect in parental HEK293 cells. shares compounds with MrgX1 antag. Fluo-4 calcium fluorescence, FDSS. fluorescence ratio F(max-min)/F0 at 10 µM. 2% of 4,000 active. AID 624111;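 active = duplicate-averaged calcium fluorescence ratio at least three times the standard deviation of buffer wells, a nonspecific response in parental cells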
HEK293 Ca counter: activity in parental HEK293 cells without MrgX1 | fluorescence ratio F(max-min)/F0 at 10 µM | shares compounds with MrgX1 antag | 0.4% of 4,000 active | parental HEK293 calcium flux, Fluo-4 fluorescence ratio; stronger effect = higher value;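 active = calcium fluorescence ratio, averaged over duplicates, at least 3 SD of the buffer-well ratio, meaning a nonspecific response in receptor-free cells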;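 also: untransfected parental HEK293 lacking MrgX1 used as counterscreen for MrgX1 allosteric activators; fluorescence change taken during the second addition on a kinetic imager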
HEK293 Ca cntr2: activity in parental HEK293 cells lacking MrgX1 receptor. shares compounds with MrgX1 antag. Fluo-4 calcium fluorescence (FDSS); stronger effect = higher value. fluorescence ratio F(max-min)/F0 at 10 µM. 8.7% of 4,000 active;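 active = calcium fluorescence ratio at least three times the spread of buffer wells, meaning a non-specific response in parental cells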
Active calls of the source: *; i = inactive; . = not tested or not shown. In the library only some 3.5% were active in any assay of this set; here they are far more common.

SMILES	MrgX1 allo act	MrgX1 ag	RGS4 inh	MrgX1 antag	RGS4 pot	MrgX1 antag conf	HEK293 Ca flux	HEK293 Ca counter	HEK293 Ca cntr2
CN(C)CCCNS(=O)(=O)c1ccc(N2CCC(c3ccc(Cl)cc3)=N2)cc1	i	i	i	-14*	i	60%*	i	i	i
O=C(Nc1cccc2c1CCCC2)c1ccncc1	i	i	i	-8.5*	i	i	i	i	i
CCOC(=O)c1[nH]c(C)c(C(=O)C(C)C)c1C	i	i	i	i	i	.	.	.	.
CC(/C=N/NC(=O)Cc1cccs1)=C\c1ccccc1	i	i	i	i	i	.	.	.	.
O=C(CSc1ncnc2c1cnn2CCc1ccccc1)Nc1cccc(C(F)(F)F)c1	i	i	i	i	i	.	.	.	.
O=C(c1ccc2nc(-c3ccco3)c(-c3ccco3)nc2c1)N1CCN(c2ncccn2)CC1	i	i	i	-6*	i	83%*	i	i	i
O=C(O)c1cn(Cc2ccccc2)c2ccc(Cl)cc2c1=O	i	i	i	i	i	.	.	.	.
O=C(O)c1ccc(CNCc2ccc(Cl)cc2Cl)cc1	i	i	i	-5*	i	i	i	i	i
CCOc1cc(/C=C2/SC(=S)N(C)C2=O)ccc1Oc1ccc([N+](=O)[O-])cc1[N+](=O)[O-]	i	i	i	i	i	.	.	.	.
Cc1nc(Cl)sc1C(=O)Nc1cccc(Cl)c1	i	i	i	i	i	.	.	.	.
CC1CCCCC1NC(=O)CN1CCN(Cc2ccccc2Cl)C1=O (stereo not drawn)	i	i	i	-10*	i	84%*	i	i	i
O=C(CSc1nnnn1-c1cccc2c1CCCC2)NC1CCCC1	i	i	i	-4.5*	i	i	i	i	i
CC(=O)Nc1ccc(NC(=O)COC(=O)Cc2c[nH]c3ccccc23)cc1	i	i	i	-6*	i	i	i	i	i
O=C(Nc1ccc(S(=O)(=O)Nc2ncccn2)cc1)c1ccc2ncsc2c1	i	i	i	-5*	i	73%*	i	i	i
CCOC(=O)C1CCCN(S(=O)(=O)c2nc3nc(C)cc(C)n3n2)C1 (stereo not drawn)	i	i	i	-5.8*	i	i	i	i	i
CCOC(=O)c1ccc(NC(=O)CN(c2ccc(C)cc2)S(=O)(=O)c2c(C)n[nH]c2C)cc1	i	i	i	-6.2*	i	i	i	i	52*
Cc1ccc(-c2nc3ncccn3c2Nc2ccc3c(c2)OCO3)o1	i	i	i	-5.4*	i	i	i	i	i
O=C(NCCN1CCOCC1)c1ccc2c(c1)N(Cc1ccccc1)C(=O)CS2	i	i	i	i	i	.	.	.	.
O=C(NCc1n[nH]c(=S)n1-c1cccc(Cl)c1)c1ccc(S(=O)(=O)N2CCCCC2)cc1	i	i	i	i	i	.	.	.	.
Cn1c(O)c(N=NC(=O)Cn2ccc(C(F)(F)F)n2)c2ccccc21	i	i	i	-6.3*	i	i	i	i	i
O=C(O)c1ccc[nH]c1=S	i	i	i	i	i	.	.	.	.
CC12CCCC[C@@H]1CCC1C2CCC2(C)C1CC[C@@]2(O)CNCCO (stereo partly drawn)	i	i	i	-7.8*	i	i	i	i	i
CC(C)(C)[C@H]1C=C(C(=O)O)O[C@@H](OCc2ccc(CO)cc2)C1	i	i	i	i	i	.	.	.	.
CCOC(=O)c1cnc(-n2nc(C)cc2C)nc1NC1CCCC1	i	i	i	-4.7*	i	i	i	i	i
CC1=Nc2ccccc2/C1=C/c1nc(-c2ccc(C)s2)oc1O	i	i	i	-6.1*	i	57%*	i	i	i
SMILES	MrgX1 allo act	MrgX1 ag	RGS4 inh	MrgX1 antag	RGS4 pot	MrgX1 antag conf	HEK293 Ca flux	HEK293 Ca counter	HEK293 Ca cntr2
Cc1ccccc1N(C(=O)Cc1c[nH]c2ccccc12)C(C(=O)NC1CCCCC1)c1ccco1 (stereo not drawn)	i	i	i	-16*	i	i	i	i	i
COC(C(=O)Nc1ccc(NC(=O)C(OC)c2ccccc2)cc1)c1ccccc1 (stereo not drawn)	i	i	i	i	i	.	.	.	.
COc1ccc(-c2csc(NC(=O)COc3ccc(N(C)S(=O)(=O)c4ccc(C)cc4)cc3)n2)cc1	i	i	i	i	i	.	.	.	.
N#Cc1c(-c2ccccc2)cc(-c2ccc(O)cc2)nc1N	i	i	i	i	i	.	.	.	.
CN(C)c1nc(SCc2ccccc2)nc(N2CCOCC2)n1	i	i	i	-6.4*	i	i	i	i	i
c1ccc(Nc2nc(-c3ccccn3)cs2)cc1	i	i	i	i	i	.	.	.	.
N#Cc1c(-c2ccc(Cl)cc2)ccn2nc(C3CCCCC3)nc12	i	i	i	i	i	.	.	.	.
Cc1nc2nc(-c3ccco3)[nH]n2c(=O)c1C	i	i	i	-12*	i	i	i	i	i
Cc1ccn2c(CNCCn3cccn3)c(C(=O)N3CCCCCC3)nc2c1	i	i	i	-7.5*	i	i	i	i	i
Cc1onc(-c2ccccc2)c1C(=O)Nc1ccc(S(=O)(=O)N2CCOCC2)cc1	i	i	i	i	i	.	.	.	.
Cc1nc2ccc3nc(NC(=O)c4ccc5c(c4)OCCO5)sc3c2s1	i	i	i	i	i	.	.	.	.
COC(=O)c1ccc(C2NCCc3cc(OC)c(OC)cc32)cc1 (stereo not drawn)	i	i	i	i	i	.	.	.	.
CCOC(=O)COc1ccc2c(c1)C(=O)CC1(CCCCC1)O2	i	i	i	-7.6*	i	i	i	i	i
